Experimental data taken from ChEMBL document CHEMBL5724801, “EUbOPEN Chemogenomics Library - Multiplex” (2024).
Values joined by “and” are separate entries in the source; they are usually repeats but may differ in a detail not shown here. Equal values may be shown once.

Test system: HEK-293T
Experiment: Multiplex assay against HEK293T
Format: toxicity, cell-based
Conditions: human
In short: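 Cells stained live at seeding with Hoechst33342, BioTracker Green Microtubule Cytoskeleton Dye, MitoTracker Red and Annexin V Alexa Fluor 680 were imaged on a CQ1 microscope at 37°C and 5% CO2 after compound addition. Their classification by CellPathfinder machine-learning gating ran from Hoechst high-intensity objects versus normal cells, to healthy, pyknosed or fragmented nuclei among normal cells, to mitotic or apoptotic among pyknosed cells. Tubulin, mitochondrial-mass and membrane-permeability phenotypes are per cents of healthy-nucleus cells.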

[1] = 12 h, 1 µM, compound concentration 1 uM
[2] = 12 h, 10 µM, compound concentration 10 uM
[3] = 24 h, 1 µM, compound concentration 1 uM
[4] = 24 h, 10 µM, compound concentration 10 uM
[5] = 48 h, 1 µM, compound concentration 1 uM
[6] = 48 h, 10 µM, compound concentration 10 uM

SMILES: Cn1cc(C(=O)OCC2CCN(CCNS(C)(=O)=O)CC2)c2ccccc21
- Population Apoptotic (%) [1]: 39% and 56%
- Population Fragmented Nuclei (%) [1]: 5% and 9%
- Population Healthy Nuclei (%) [1]: 83% and 76%
- Population Hoechst High Intensity Objects (%) [1]: 7% and 8%
- Population Membrane Permeable-Phenotype (%) [1]: 0%
- Population Mitochondria Different-Phenotype (%) [1]: 35% and 62%
- Population Mitotic Cells (%) [1]: 60% and 43%
- Population Normal (%) [1]: 92% and 91%
- Population Pyknosed Nuclei (%) [1]: 10% and 14%
- Population Tubulin-Different-Phenotype (%) [1]: 22% and 28%
- Total Cell Count [1]: 466 and 248
- Population Apoptotic (%) [2]: 47% and 43%
- Population Fragmented Nuclei (%) [2]: 10%
- Population Healthy Nuclei (%) [2]: 73% and 71%
- Population Hoechst High Intensity Objects (%) [2]: 6% and 10%
- Population Membrane Permeable-Phenotype (%) [2]: 0%
- Population Mitochondria Different-Phenotype (%) [2]: 55% and 73%
- Population Mitotic Cells (%) [2]: 52% and 56%
- Population Normal (%) [2]: 93% and 89%
- Population Pyknosed Nuclei (%) [2]: 15% and 18%
- Population Tubulin-Different-Phenotype (%) [2]: 53% and 47%
- Total Cell Count [2]: 479 and 393
- Population Apoptotic (%) [3]: 29% and 48%
- Population Fragmented Nuclei (%) [3]: 6% and 12%
- Population Healthy Nuclei (%) [3]: 82% and 76%
- Population Hoechst High Intensity Objects (%) [3]: 4% and 5%
- Population Membrane Permeable-Phenotype (%) [3]: 1% and 0%
- Population Mitochondria Different-Phenotype (%) [3]: 21% and 42%
- Population Mitotic Cells (%) [3]: 70% and 51%
- Population Normal (%) [3]: 95% and 94%
- Population Pyknosed Nuclei (%) [3]: 10%
- Population Tubulin-Different-Phenotype (%) [3]: 16% and 17%
- Total Cell Count [3]: 650 and 283
- Population Apoptotic (%) [4]: 35% and 48%
- Population Fragmented Nuclei (%) [4]: 11% and 10%
- Population Healthy Nuclei (%) [4]: 74% and 79%
- Population Hoechst High Intensity Objects (%) [4]: 5% and 6%
- Population Membrane Permeable-Phenotype (%) [4]: 1% and 0%
- Population Mitochondria Different-Phenotype (%) [4]: 43% and 56%
- Population Mitotic Cells (%) [4]: 64% and 51%
- Population Normal (%) [4]: 94% and 93%
- Population Pyknosed Nuclei (%) [4]: 13% and 9%
- Population Tubulin-Different-Phenotype (%) [4]: 50% and 37%
- Total Cell Count [4]: 587 and 491
- Population Apoptotic (%) [5]: 25% and 44%
- Population Fragmented Nuclei (%) [5]: 12% and 11%
- Population Healthy Nuclei (%) [5]: 78% and 82%
- Population Hoechst High Intensity Objects (%) [5]: 3% and 4%
- Population Membrane Permeable-Phenotype (%) [5]: 1% and 3%
- Population Mitochondria Different-Phenotype (%) [5]: 12% and 23%
- Population Mitotic Cells (%) [5]: 74% and 55%
- Population Normal (%) [5]: 96% and 95%
- Population Pyknosed Nuclei (%) [5]: 8% and 6%
- Population Tubulin-Different-Phenotype (%) [5]: 10% and 11%
- Total Cell Count [5]: 1090 and 490
- Population Apoptotic (%) [6]: 38%
- Population Fragmented Nuclei (%) [6]: 16% and 13%
- Population Healthy Nuclei (%) [6]: 77% and 79%
- Population Hoechst High Intensity Objects (%) [6]: 6% and 4%
- Population Membrane Permeable-Phenotype (%) [6]: 1% and 0%
- Population Mitochondria Different-Phenotype (%) [6]: 31% and 37%
- Population Mitotic Cells (%) [6]: 61%
- Population Normal (%) [6]: 93% and 95%
- Population Pyknosed Nuclei (%) [6]: 6%
- Population Tubulin-Different-Phenotype (%) [6]: 28% and 26%
- Total Cell Count [6]: 883 and 758

SMILES: Cc1ccccc1C(=O)Nc1ccc(C(=O)N2CCCC(N(C)C)c3ccccc32)cc1.Cl (configuration not stated)
- Population Apoptotic (%) [1]: 18% and 53%
- Population Fragmented Nuclei (%) [1]: 6% and 5%
- Population Healthy Nuclei (%) [1]: 80% and 79%
- Population Hoechst High Intensity Objects (%) [1]: 8% and 6%
- Population Membrane Permeable-Phenotype (%) [1]: 0%
- Population Mitochondria Different-Phenotype (%) [1]: 51% and 72%
- Population Mitotic Cells (%) [1]: 81% and 46%
- Population Normal (%) [1]: 91% and 93%
- Population Pyknosed Nuclei (%) [1]: 12% and 14%
- Population Tubulin-Different-Phenotype (%) [1]: 33% and 29%
- Total Cell Count [1]: 519 and 412
- Population Apoptotic (%) [2]: 53% and 64%
- Population Fragmented Nuclei (%) [2]: 6% and 8%
- Population Healthy Nuclei (%) [2]: 70% and 72%
- Population Hoechst High Intensity Objects (%) [2]: 8% and 15%
- Population Membrane Permeable-Phenotype (%) [2]: 0%
- Population Mitochondria Different-Phenotype (%) [2]: 74% and 82%
- Population Mitotic Cells (%) [2]: 46% and 35%
- Population Normal (%) [2]: 91% and 84%
- Population Pyknosed Nuclei (%) [2]: 22% and 18%
- Population Tubulin-Different-Phenotype (%) [2]: 60% and 61%
- Total Cell Count [2]: 233 and 285
- Population Apoptotic (%) [3]: 31% and 30%
- Population Fragmented Nuclei (%) [3]: 11% and 5%
- Population Healthy Nuclei (%) [3]: 79% and 83%
- Population Hoechst High Intensity Objects (%) [3]: 5% and 4%
- Population Membrane Permeable-Phenotype (%) [3]: 0%
- Population Mitochondria Different-Phenotype (%) [3]: 28% and 52%
- Population Mitotic Cells (%) [3]: 68% and 69%
- Population Normal (%) [3]: 94% and 95%
- Population Pyknosed Nuclei (%) [3]: 8% and 11%
- Population Tubulin-Different-Phenotype (%) [3]: 17% and 19%
- Total Cell Count [3]: 727 and 567
- Population Apoptotic (%) [4]: 41% and 44%
- Population Fragmented Nuclei (%) [4]: 8% and 7%
- Population Healthy Nuclei (%) [4]: 70% and 73%
- Population Hoechst High Intensity Objects (%) [4]: 7% and 14%
- Population Membrane Permeable-Phenotype (%) [4]: 0%
- Population Mitochondria Different-Phenotype (%) [4]: 71% and 83%
- Population Mitotic Cells (%) [4]: 58% and 55%
- Population Normal (%) [4]: 92% and 85%
- Population Pyknosed Nuclei (%) [4]: 21% and 18%
- Population Tubulin-Different-Phenotype (%) [4]: 46%
- Total Cell Count [4]: 268 and 285
- Population Apoptotic (%) [5]: 13% and 34%
- Population Fragmented Nuclei (%) [5]: 13% and 10%
- Population Healthy Nuclei (%) [5]: 78% and 82%
- Population Hoechst High Intensity Objects (%) [5]: 2% and 4%
- Population Membrane Permeable-Phenotype (%) [5]: 1% and 0%
- Population Mitochondria Different-Phenotype (%) [5]: 24% and 30%
- Population Mitotic Cells (%) [5]: 86% and 65%
- Population Normal (%) [5]: 97% and 95%
- Population Pyknosed Nuclei (%) [5]: 8% and 6%
- Population Tubulin-Different-Phenotype (%) [5]: 17% and 14%
- Total Cell Count [5]: 1095 and 722
- Population Apoptotic (%) [6]: 55% and 63%
- Population Fragmented Nuclei (%) [6]: 10% and 9%
- Population Healthy Nuclei (%) [6]: 69% and 77%
- Population Hoechst High Intensity Objects (%) [6]: 6%
- Population Membrane Permeable-Phenotype (%) [6]: 0%
- Population Mitochondria Different-Phenotype (%) [6]: 69% and 72%
- Population Mitotic Cells (%) [6]: 44% and 36%
- Population Normal (%) [6]: 93%
- Population Pyknosed Nuclei (%) [6]: 20% and 12%
- Population Tubulin-Different-Phenotype (%) [6]: 49% and 41%
- Total Cell Count [6]: 283 and 314

SMILES: CN1CC[C@@]23CCCC[C@@H]2[C@@H]1Cc1ccc(O)cc13.O=C(O)C(O)C(O)C(=O)O
- Population Apoptotic (%) [1]: 5.07% and 6.25%
- Population Fragmented Nuclei (%) [1]: 0% and 2.38%
- Population Healthy Nuclei (%) [1]: 61.34% and 21.43%
- Population Hoechst High Intensity Objects (%) [1]: 0.28% and 0.59%
- Population Membrane Permeable-Phenotype (%) [1]: 0%
- Population Mitochondria Different-Phenotype (%) [1]: 31.51% and 13.89%
- Population Mitotic Cells (%) [1]: 94.93% and 93.75%
- Population Normal (%) [1]: 99.72% and 99.41%
- Population Pyknosed Nuclei (%) [1]: 38.66% and 76.19%
- Total Cell Count [1]: 358 and 169
- Population Apoptotic (%) [2]: 7.34% and 9.57%
- Population Fragmented Nuclei (%) [2]: 0.33% and 1.28%
- Population Healthy Nuclei (%) [2]: 63.93% and 25%
- Population Hoechst High Intensity Objects (%) [2]: 0%
- Population Membrane Permeable-Phenotype (%) [2]: 0% and 2.56%
- Population Mitochondria Different-Phenotype (%) [2]: 30.77%
- Population Mitotic Cells (%) [2]: 92.66% and 90.43%
- Population Normal (%) [2]: 100%
- Population Pyknosed Nuclei (%) [2]: 35.74% and 73.72%
- Total Cell Count [2]: 305 and 156
- Population Apoptotic (%) [3]: 13.27% and 11.22%
- Population Fragmented Nuclei (%) [3]: 1.37% and 2.04%
- Population Healthy Nuclei (%) [3]: 83.74% and 47.96%
- Population Hoechst High Intensity Objects (%) [3]: 0.15% and 0.51%
- Population Membrane Permeable-Phenotype (%) [3]: 1.27% and 3.19%
- Population Mitochondria Different-Phenotype (%) [3]: 9.98% and 11.7%
- Population Mitotic Cells (%) [3]: 86.73% and 88.78%
- Population Normal (%) [3]: 99.85% and 99.49%
- Population Tubulin-Different-Phenotype (%) [3]: 6.17% and 3.19%
- Population Apoptotic (%) [4]: 10.81% and 11.46%
- Population Fragmented Nuclei (%) [4]: 0.62% and 0.67%
- Population Healthy Nuclei (%) [4]: 76.45% and 35.33%
- Population Hoechst High Intensity Objects (%) [4]: 0%
- Population Membrane Permeable-Phenotype (%) [4]: 0.54% and 0%
- Population Mitochondria Different-Phenotype (%) [4]: 20.54% and 11.32%
- Population Mitotic Cells (%) [4]: 89.19% and 88.54%
- Population Normal (%) [4]: 100%
- Population Pyknosed Nuclei (%) [4]: 22.93% and 64%
- Population Tubulin-Different-Phenotype (%) [4]: 12.16% and 9.43%
- Population Fragmented Nuclei (%) [5]: 4.07% and 2.37%
- Population Healthy Nuclei (%) [5]: 87.05% and 78.04%
- Population Hoechst High Intensity Objects (%) [5]: 0%
- Population Membrane Permeable-Phenotype (%) [5]: 3.59% and 4.18%
- Population Mitochondria Different-Phenotype (%) [5]: 11.36% and 7.6%
- Population Mitotic Cells (%) [5]: 97.89% and 83.33%
- Population Normal (%) [5]: 100%
- Population Pyknosed Nuclei (%) [5]: 8.89% and 19.58%
- Population Fragmented Nuclei (%) [6]: 2.47% and 1.7%
- Population Healthy Nuclei (%) [6]: 87.64% and 68.94%
- Population Hoechst High Intensity Objects (%) [6]: 0%
- Population Membrane Permeable-Phenotype (%) [6]: 5.64% and 3.09%
- Population Mitochondria Different-Phenotype (%) [6]: 15.29% and 22.84%
- Population Mitotic Cells (%) [6]: 95.19% and 81.16%
- Population Normal (%) [6]: 100%
- Population Pyknosed Nuclei (%) [6]: 9.89% and 29.36%
